Data taken from ChEMBL document CHEMBL1154000, “Modified low molecular weight cyclic peptides as mimetics of BDNF with improved potency, proteolytic stability and transmembrane passage in vitro” (Bioorg Med Chem, 2009).

Columns and labels:
[1] = Increase in neuronal survival in embryonic chick dorsal root ganglion sensory neurons at 10 uM to 0.1 nM after 48 hrs relative to BDNF; type: functional, Gallus gallus, DRG neuron; settings: in the assay text read “at 100 uM” for “at 10 uM to 0.1 nM”
In short: (§1)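 Primary embryonic chick DRG sensory neuron cultures. Peptides tested in log10 increments, with surviving neurons counted after 48 h. Triplicate well counts averaged and normalised between BDNF positive (100%) and negative (0%) controls. Data given as mean ± SEM, n = 3–4. pEC20BDNF is the negative log10 of the concentration giving 20% of the BDNF survival response.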

[2] = Apparent permeability across apical to basolateral side in human Caco-2 cells at 200 uM after 150 mins; type: ADME, cell-based
In short: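 Caco-2 cells (passage 82–96) grown 24–25 days on polycarbonate Transwell supports (0.45 µm pore, 1.13 cm²). Basolateral samples taken every 30 min for 150 min with buffer replacement. Samples acetylated, lyophilised, redissolved in 2% TFA and centrifuged; bis-acetylated peptide quantified by LCMS. Papp given as mean ± SEM from 3–4 monolayers.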

[3] = Increase in neuronal survival in embryonic chick dorsal root ganglion sensory neurons at 10 uM to 0.1 nM after 48 hrs relative to BDNF
[4] = Increase in neuronal survival in embryonic chick dorsal root ganglion sensory neurons assessed as normalized neuronal survival response equivalent to 20% for BDNF after 48 hrs; type: functional, Gallus gallus, DRG neuron; in short: as §1
Plasma = test: (§2) Stability in mouse plasma assessed as degradation; type: ADME, cell-free
In short: (§3)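 Peptide (0.2 mg) incubated at 37 °C in single-mouse plasma diluted 50% in PBS, sampled over 24 h. Each aliquot put on ice, treated with lysine (1000 equiv) to displace protein binding, then MeCN to precipitate proteins, centrifuged at 4 °C and diluted for HPLC. Peak areas taken as ratio to 4-isopropylbenzyl alcohol internal standard, as % of t = 0; three experiments.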

[5] = Stability in mouse plasma assessed as half life at 0.2 mg; type: ADME, cell-free; in short: as §3
[6] = Increase in neuronal survival in embryonic chick dorsal root ganglion sensory neurons at 10 uM to 10 nM after 48 hrs relative to BDNF; type: functional, Gallus gallus, DRG neuron; in short: as §1
[7] = Increase in neuronal survival in embryonic chick dorsal root ganglion sensory neurons at 0.1 uM after 48 hrs relative to BDNF; type: functional, Gallus gallus, DRG neuron; settings: in the assay text read “0.01 uM” for “0.1 uM”; in short: as §1
[8] = as §2; type: ADME, cell-free; settings: read-out: Activity; in short: as §3

SMILES | Papp A→B at 2.5 h, 200 µM [2] [×10⁻⁶ cm/s] | Activity (Plasma) | half-life [5] [h] | metabolised [8] [%] | Activity [1] [%] | Activity [3] [%] | Activity [4] | Activity [6] [%] | Activity [7] [%]
CCCCCCCCCCCCCCCC(=O)NCCCC[C@@H]1NC(=O)[C@H]2CCCN2C(=O)[C@H](CCCNC(=N)N)NC(=O)[C@H](CCCCN)NC(=O)[C@H](CCCCN)NC1=O |  |  |  |  |  |  | 9.1 | 49.4 | 28.4
N=C(N)NCCC[C@@H]1NC(=O)[C@H](CCCCN)NC(=O)[C@H](CCCCN)NC(=O)[C@H](CCCCN)NC(=O)[C@H]2CCCN2C1=O |  |  |  |  |  |  | 7.5 | 60.9 | 
N=C(N)NCCC[C@@H]1NC(=O)[C@H](CCCCN)NC(=O)[C@H](CCCCN)NC(=O)[C@H](Cc2ccccc2)NC(=O)[C@H]2CCCN2C1=O |  |  |  |  |  |  | 5.3 | 21.8 | 

Continued, in another order:

Papp A→B at 2.5 h, 200 µM [2] [×10⁻⁶ cm/s] | Activity (Plasma) | half-life [5] [h] | metabolised [8] [%] | SMILES | Activity [1] [%] | Activity [3] [%] | Activity [4] | Activity [6] [%] | Activity [7] [%]
0.642 | Stable | > 24 |  | C[C@@H]1NC(=O)[C@H]2CCCN2C(=O)[C@H](CCCNC(=N)N)NC(=O)[C@H](CCCCN)NC(=O)[C@H](CCCCN)NC1=O | 67.7 | 37.3 | 7.3 |  | 
0.929 |  |  |  | CCCCC(=O)NCCCC[C@@H]1NC(=O)[C@H]2CCCN2C(=O)[C@H](CCCNC(=N)N)NC(=O)[C@H](CCCCN)NC(=O)[C@H](CCCCN)NC1=O |  |  | 7.7 | 39.4 | 
0.922 |  | > 24 | 20 | CCCCCCCC(=O)NCCCC[C@@H]1NC(=O)[C@H]2CCCN2C(=O)[C@H](CCCNC(=N)N)NC(=O)[C@H](CCCCN)NC(=O)[C@H](CCCCN)NC1=O |  |  | 7.5 | 38.7 | 
0.288 |  |  |  | CCCC[C@@H]1NC(=O)[C@H]2CCCN2C(=O)[C@H](CCCNC(=N)N)NC(=O)[C@H](CCCCN)NC(=O)[C@H](CCCCN)NC1=O |  |  | 6.2 | 36.2 | 
